Measurements taken from ChEMBL document CHEMBL1687750, “Nonclinical pharmacokinetics of oseltamivir and oseltamivir carboxylate in the central nervous system” (Antimicrob Agents Chemother, 2009).

Tests used:
[1] = Cmax in perfused Sprague-Dawley rat cerebrospinal fluid at 30 mg/kg, iv; format: ADME, organism-based; design: dose 30 mg/kg, route intravenous
Procedure, shortened: (§1)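 Nonfasted adult rats received 30 mg/kg in aqueous 0.9% NaCl (pH 4.0) by slow tail-vein injection over 20–30 s. Groups were sampled at 5 min and 0.25, 0.5, 1, 2, 4 and 8 h, with 4–5 rats per time point, under terminal isoflurane. Blood was taken by heart puncture and CSF from the cisterna magna. Brains were homogenized either unperfused or after transcardial saline perfusion. Samples were assayed by LC-MS/MS, and pooled composite data were analyzed noncompartmentally.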

[2] = Permeability from […] of Spodoptera frugiperda Sf9 cells over expressing human BCRP1; format: ADME, cell-based
Procedure, shortened: (§2)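 Membrane vesicles (20–50 µg) from insect cells expressing recombinant human BCRP1, MRP1 or MRP3 were prewarmed at 37°C. They were incubated for 60 s at 37°C with 14C-oseltamivir (3.8 µM) or OC (3.1 µM), with or without 5 mM ATP, in sucrose/KNO3/Mg(NO3)2/HEPES-Tris pH 7.4. The reaction was stopped with ice-cold buffer containing taurocholate, followed by rapid nitrocellulose filtration and scintillation counting. Determinations were in triplicate.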

[3] = […] of Spodoptera frugiperda Sf9 cells over expressing human MRP1; format: ADME, cell-based; procedure, shortened: as §2
[4] = Permeability from […] of Spodoptera frugiperda Sf9 cells over expressing human MRP3; format: ADME, cell-based; procedure, shortened: as §2
[5] = Prodrug conversion in human liver S9 fractions assessed as oseltamivir carboxylate generation rate assessed per mg of protein per min; format: ADME, subcellular, S9 fraction
Procedure, shortened: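 S9 from brain or liver (rat S9 made by homogenizing tissue in ~4 ml Tris-sucrose buffer per g, supernatant after 9,000 × g at 10°C; pooled human brain and liver S9 also used), protein by bicinchoninic acid assay. Oseltamivir: triplicate, 10 μM 14C-oseltamivir final, 1.0 mg S9 protein, 100 mM Tris-HCl pH 7.4, 30 min at 37°C, quenched with TCA-acetonitrile.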

[6] = Prodrug conversion in 7 days old female rat liver S9 fractions assessed as paranitrophenol generation rate assessed per mg of protein per min; format: ADME, subcellular, S9 fraction
[7] = Cmax in non-perfused Sprague-Dawley rat plasma at 30 mg/kg, iv; format: ADME, organism-based; design: dose 30 mg/kg, route intravenous; procedure, shortened: as §1
[8] = Cmax in non-perfused Sprague-Dawley rat cerebrospinal fluid at 30 mg/kg, iv; format: ADME, organism-based; design: dose 30 mg/kg, route intravenous; procedure, shortened: as §1
[9] = Cmax in non-perfused Sprague-Dawley rat brain at 30 mg/kg, iv; format: ADME, organism-based; design: dose 30 mg/kg, route intravenous; procedure, shortened: as §1
[10] = Cmax in perfused Sprague-Dawley rat plasma at 30 mg/kg, iv; format: ADME, organism-based; design: dose 30 mg/kg, route intravenous; procedure, shortened: as §1
[11] = Cmax in perfused Sprague-Dawley rat brain at 30 mg/kg, iv; format: ADME, organism-based; design: dose 30 mg/kg, route intravenous; procedure, shortened: as §1
[12] = Terminal half life in non-perfused Sprague-Dawley rat plasma at 30 mg/kg, iv; format: ADME, organism-based; design: dose 30 mg/kg, route intravenous; settings: read-out: beta t1/2 (converted)
Procedure, shortened: (§3)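 Nonfasted Sprague-Dawley rats given 30 mg/kg i.v. in 0.9% NaCl pH 4.0 by tail vein over 20–30 s. Terminal sampling under isoflurane at 5 min, 0.25, 0.5, 1, 2, 4 and 8 h (4–5 rats/time): plasma, CSF, and brain homogenate, with or without saline perfusion. LC-MS/MS. t1/2, Vss and ratios from noncompartmental analysis of pooled composite concentrations.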

[13] = Terminal half life in non-perfused Sprague-Dawley rat cerebrospinal fluid at 30 mg/kg, iv; format: ADME, organism-based; design: dose 30 mg/kg, route intravenous; settings: read-out: beta t1/2 (converted); procedure, shortened: as §3
[14] = Terminal half life in non-perfused Sprague-Dawley rat brain at 30 mg/kg, iv; format: ADME, organism-based; design: dose 30 mg/kg, route intravenous; settings: read-out: beta t1/2 (converted); procedure, shortened: as §3
[15] = Terminal half life in perfused Sprague-Dawley rat plasma at 30 mg/kg, iv; format: ADME, organism-based; design: dose 30 mg/kg, route intravenous; settings: read-out: beta t1/2 (converted); procedure, shortened: as §3
[16] = Terminal half life in perfused Sprague-Dawley rat cerebrospinal fluid at 30 mg/kg, iv; format: ADME, organism-based; design: dose 30 mg/kg, route intravenous; settings: read-out: beta t1/2 (converted); procedure, shortened: as §3
[17] = Terminal half life in perfused Sprague-Dawley rat brain at 30 mg/kg, iv; format: ADME, organism-based; design: dose 30 mg/kg, route intravenous; settings: read-out: beta t1/2 (converted); procedure, shortened: as §3
[18] = Cmax in perfused Sprague-Dawley rat plasma at 1000 mg/kg, po; format: ADME, organism-based; design: dose 1000 mg/kg, route oral
Procedure, shortened: (§4)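 Oseltamivir phosphate was given by oral gavage at 1,000 mg/kg free base. Sampling was at 1, 2, 4, 6 and 8 h, with 4 rats per time point, under terminal isoflurane. Blood was taken by cardiac puncture and CSF from the cisterna magna. Brains were perfused transcardially with saline before homogenization. Samples were quantified by LC-MS/MS, with noncompartmental analysis of pooled composite data giving AUC0-8 h and concentration ratios.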

[19] = Cmax in perfused Sprague-Dawley rat cerebrospinal fluid at 1000 mg/kg, po; format: ADME, organism-based; design: dose 1000 mg/kg, route oral; procedure, shortened: as §4
[20] = Cmax in perfused Sprague-Dawley rat brain at 1000 mg/kg, po; format: ADME, organism-based; design: dose 1000 mg/kg, route oral; procedure, shortened: as §4
[21] = AUC (0 to 8 hrs) ratio in brain to plasma in perfused Sprague-Dawley rat at 1000 mg/kg, po; format: ADME, organism-based; design: dose 1000 mg/kg, route oral; settings: brain and plasma, read-out: Ratio AUC; procedure, shortened: as §4
[22] = AUC (0 to 8 hrs) ratio in cerebrospinal fluid to brain in perfused Sprague-Dawley rat at 1000 mg/kg, po; format: ADME, organism-based; design: dose 1000 mg/kg, route oral; settings: in vivo; procedure, shortened: as §4
Brain [23] = test: Ratio of AUC (0 to infinity) after iv dose to AUC (0 to 8 hrs) after po dose in perfused Sprague-Dawley rat brain at 1000 mg/kg; format: ADME, organism-based; design: dose 1000 mg/kg, route oral; settings: in vivo
Procedure, shortened: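 Sprague-Dawley rats, nonfasted. i.v.: 30 mg/kg in 0.9% NaCl pH 4.0, slow tail-vein injection, sampled at 5 min and 0.25–8 h. Oral gavage: 1,000 mg/kg free base, sampled 1–8 h. Four or five rats per time point, with cardiac blood and cisterna magna CSF. Brains taken with or without saline transcardial perfusion (oral study perfused). LC-MS/MS. AUC by noncompartmental analysis of pooled composite data.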

[24] = AUC (0 to 8 hrs) ratio in cerebrospinal fluid to plasma in perfused Sprague-Dawley rat at 1000 mg/kg, po; format: ADME, organism-based; design: dose 1000 mg/kg, route oral; settings: cerebrospinal fluid and plasma, read-out: Ratio AUC; procedure, shortened: as §4
Brain [25] = test: AUC (0 to 8 hrs) after iv dose in perfused Sprague-Dawley rat brain at 30 mg/kg; settings: in vivo
Plasma [26] = test: AUC (0 to 8 hrs) after iv dose in perfused Sprague-Dawley rat plasma at 30 mg/kg; settings: in vivo
Plasma [27] = test: AUC (0 to 8 hrs) after po dose in perfused Sprague-Dawley rat plasma at 1000 mg/kg; settings: in vivo
Brain [28] = test: AUC (0 to 8 hrs) after iv dose in non-perfused Sprague-Dawley rat brain at 30 mg/kg; settings: in vivo
Cerebrospinal fluid [29] = test: AUC (0 to 8 hrs) after iv dose in perfused Sprague-Dawley rat cerebrospinal fluid at 30 mg/kg; settings: in vivo
Cerebrospinal fluid [30] = test: AUC (0 to 8 hrs) after po dose in perfused Sprague-Dawley rat cerebrospinal fluid at 1000 mg/kg; settings: in vivo
Cerebrospinal fluid [31] = test: AUC (0 to 8 hrs) after iv dose in non-perfused Sprague-Dawley rat cerebrospinal fluid at 30 mg/kg; settings: in vivo
Cerebrospinal fluid [32] = test: Cmax in perfused Sprague-Dawley rat cerebrospinal fluid assessed as active metabolite oseltamivir carboxylate level at 30 mg/kg, iv; format: ADME, organism-based; design: dose 30 mg/kg, route intravenous; settings: in vivo, BLD = below limit of detection; procedure, shortened: as §1
Rattus norvegicus = test: Volume of distribution at steady state in Sprague-Dawley rat assessed as active metabolite oseltamivir carboxylate level at 30 mg/kg, iv; format: ADME, organism-based; design: dose 30 mg/kg, route intravenous; settings: in vivo; procedure, shortened: as §3

CCOC(=O)C1=C[C@@H](OC(CC)CC)[C@H](NC(C)=O)[C@@H](N)C1 [OSELTAMIVIR]
Cmax [1]: 921 ng/mL
permeability [2]: impermeable
permeability [3]: impermeable
permeability [4]: impermeable
Activity [5]: 119 pmol/s
Activity [6]: 538 nmol
Cmax [7]: 12000 ng/mL
Cmax [8]: 897 ng/mL
Cmax [9]: 712 ng/g
Cmax [10]: 12500 ng/mL
Cmax [11]: 491 ng/g
half-life [12]: 1.35 h
half-life [13]: 0.813 h
half-life [14]: 2.45 h
half-life [15]: 1.59 h
half-life [16]: 0.812 h
half-life [17]: 1.51 h
Cmax [18]: 16300 ng/mL
Cmax [19]: 1120 ng/mL
Cmax [20]: 2310 ng/g
Kp [21]: 0.12
Ratio AUC [22]: 0.55
AUC (Brain [23]): 13600 ng·h/g
Kp [24]: 0.07
AUC (Brain [25]): 1160
AUC (Plasma [26]): 5330
AUC (Plasma [27]): 107000
AUC (Brain [28]): 1310
AUC (Cerebrospinal fluid [29]): 472
AUC (Cerebrospinal fluid [30]): 7470
AUC (Cerebrospinal fluid [31]): 450

CCC(CC)O[C@@H]1C=C(C(=O)O)C[C@H](N)[C@H]1NC(C)=O [OSELTAMIVIR CARBOXYLATE]
Cmax [1]: 249 ng/mL
permeability [2]: impermeable
permeability [3]: impermeable
permeability [4]: impermeable
Cmax [7]: 72300 ng/mL
Cmax [8]: 227 ng/mL
Cmax [9]: 1710 ng/g
Cmax [10]: 86300 ng/mL
Cmax [11]: 605 ng/g
half-life [12]: 1.64 h
half-life [13]: 0.342 h
half-life [14]: 0.379 h
half-life [15]: 1.69 h
half-life [16]: 0.382 h
half-life [17]: 0.478 h
Cmax (Cerebrospinal fluid [32]): BLD
Cmax [18]: 49700 ng/mL
Cmax [19]: 363 ng/mL
Cmax [20]: 641 ng/g
Kp [21]: 0.01
Ratio AUC [22]: 0.64
Ratio AUC (Brain [23]): 3450
Vdss (Rattus norvegicus): 0.8 L/kg
Kp [24]: 0.007
AUC (Brain [25]): 305
AUC (Plasma [26]): 33800
AUC (Plasma [27]): 286000
AUC (Brain [28]): 687
AUC (Cerebrospinal fluid [29]): 137
AUC (Cerebrospinal fluid [30]): 1940
AUC (Cerebrospinal fluid [31]): 128
